PTEN del growth – growth suppression of PTEN-null HCT116, primary screen, cell-based, CellTiter-Glo. HCT116 PTEN-null viability, 60 h; stronger effect = lower value. viability, % at 10 µM. actives 1.2% (n = 140,000);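 active means viability at or below a set limit, 4 SD under the median of all tested compounds, cut at about 3.7% in these data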;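 further: PTEN knockout HCT116 line with beta catenin targeted HCT116 as companion control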
HCT116 bCat-KO – primary screen for growth suppressors in beta-catenin knockout HCT116 cells (colon tumor, human). HCT116 beta-catenin knockout viability, CellTiter-Glo, 60 h; stronger effect = lower value. viability, % at 10 µM. actives 1.5% (n = 140,000). AID 818, 2007;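 active means viability at or under a set limit, the compound median less 4 SD, cut at about 6% in these data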;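 further: 0% = Hyamine 1622 control at 20 µM and 100% = untreated cell control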
Lung fibro prol – antiproliferative effect on LL 47 fibroblasts – human, LL 47 cells, CellTiter-Glo luminescence, primary screen; LL 47 human lung fibroblast viability, ATP luminescence; stronger effect = lower value; viability, % at 10 µM; actives 1.1% (n = 85,000);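 active means viability at or below 50% in the single dose screen; inactive means viability above 50%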;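 further: compound exposure lasted 72 h before the ATP readout; 100% = median luminescence of untreated cell-only wells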
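Material: human lung fibroblast line LL 47, low passage; Evaluation: viability percentage against median untreated-cell control; Buffer or medium: 15% FBS in IMEM; Incubation: 72 h compound exposure at 37 °C after overnight plating; Dosing: 0.1% DMSO in all compound wells; Measured by: CellTiter-Glo luminescence.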
HUVEC prolif 384 – inhibitors of HUVEC proliferation, primary screen, cell-based, 384-well. AID 648, 2007. actives 1.1% (n = 86,000). CellTiter-Glo luminescence, 72 h; stronger effect = lower value. viability, % at 10 µM (by protocol);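 active means viability at or below 30%; inactive means viability above 30%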;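 further: 100% = median luminescence of DMSO-only cell control wells on each plate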
H69AR growth 86K – proliferation blockers of H69AR lung cancer cells, primary screen, cell-based, human, 86K library. viability, % at 10 µM. H69AR lung tumor viability, ATP luminescence, 72 h; stronger effect = lower value. actives 6% (n = 85,000);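 active means viability at or below 40%; inactive means viability above 40%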;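 further: multidrug resistant small cell line overexpressing MRP-1 efflux transporter; 100% = mean luminescence of untreated control wells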
The depositor's hits bear a star; · = no result given. This is one part of a sample in which hits are shown more often than they occur.

SMILES	PTEN del growth	HCT116 bCat-KO	Lung fibro prol	HUVEC prolif 384	H69AR growth 86K
Cc1cc(NCCCn2ccnc2)n2nc(-c3ccc(F)cc3)cc2n1	81	72	88	92	67
CCOc1cc(CNc2ccc(O)cc2)ccc1OCc1ccc(Cl)cc1Cl	49	62	·	·	·
Cc1cccnc1NC(=O)Cn1nc(C)c([N+](=O)[O-])c1C	114	106	·	·	·
O=c1[nH]c2cc3c(cc2cc1C(c1nnnn1C1CCCCC1)N1CCSCC1)OCCO3 (stereo not given)	85	83	28*	86	2.0*
CCOc1cc2[nH]c(=O)n(CC3CCC(C(=O)NC4CCCCC4)CC3)c(=O)c2cc1OCC (stereo not given)	·	·	100	30*	90
CCCn1c(SCC(=O)c2ccc(CC)cc2)n[nH]c1=O	87	91	104	102	91
Cc1c(C#N)c2ccccc2n1CC(=O)NCCc1c[nH]c2ccccc12	70	73	77	74	37*
Cn1nc(C(=O)N2CCOCC2)c([N+](=O)[O-])c1C(=O)N1CCOCC1	102	88	·	·	·
O=c1nc2n(c3sc4c(c13)CCC4)Cc1ccccc1-2	·	·	98	92	95
Cc1ccccc1OCc1nc2ccccc2c(=O)n1/N=C/c1cn[nH]c1-c1ccc(Br)cc1	2.7*	19	·	·	·
COc1ccc(-c2nnc(SCC(=O)N3CCN(c4ccccc4)CC3)o2)cc1OC	87	91	94	66	14*
CCOc1ccc(S(=O)(=O)Nc2cccc(OC)c2)cc1	71	74	95	88	38*
CCOc1ccc2[nH]c(=O)c(CN(Cc3ccc(C)cc3)C(=O)N3CCCC3)cc2c1	81	93	89	90	33*
O=C(Nc1ccccc1)c1ccc(NCCN2CCOCC2)c(S(=O)(=O)N2CCOCC2)c1	97	106	98	93	68
Cc1cnc(C(=O)OCC(=O)c2csc(N3CCCCC3)n2)cn1	102	97	110	98	80
O=S(=O)(NC1CC1)c1ccc(S(=O)(=O)N2CCN3CCCC3C2)cc1 (stereo not given)	99	93	109	111	95
O=c1c(Cl)c(Nc2cccc(Cl)c2)cnn1-c1nc2ccccc2s1	71	77	·	·	·
O=C(/C(=C\c1ccccc1)c1nc2ccccc2[nH]1)c1ccc(Cl)cc1	1.9*	2.2*	·	·	·
CCOC(=O)c1c(C)[nH]c(C(=O)OCC(=O)Nc2ccc(OC)c(Cl)c2)c1C	95	90	·	·	·
CN1CCN(Cc2nc3c(c(=O)[nH]c(=O)n3C)n2CCc2ccccc2)CC1	107	86	100	89	86
CCc1ccc(NC(=O)CCc2nc3cccnc3n2Cc2ccc(OC)cc2)cc1	61	58	45*	64	18*
O=C(CSc1n[nH]c(-c2ccccc2)n1)Nc1ncc(Br)cc1Br	98	106	110	111	92
Cc1nn(-c2ccccc2)c2sc(C(=O)NC3CC3)cc12	84	83	90	91	95
CC12CCC(c3c(C(=O)O)nn(-c4ccccc4)c31)C2(C)C (stereo not given)	103	93	98	107	85
COc1cc(OC)c(C2=NOC(C(=O)NCc3ccc4c(c3)OCO4)C2)cc1Cl (stereo not given)	60	64	92	60	22*
SMILES	PTEN del growth	HCT116 bCat-KO	Lung fibro prol	HUVEC prolif 384	H69AR growth 86K
Cc1cc(C)c(NC(=O)CSc2ccc3nnc(CCNC(=O)c4ccccc4)n3n2)c(C)c1	88	91	·	·	·
CCc1c(C)nc2cc(-c3ccc(OC)c(OC)c3)nn2c1N1CCCC1	29	53	90	64	38*
N#C/C(=C(/O)COC(=O)CCC1CCCCC1)c1nc2ccccc2[nH]1	16	17	60	74	25*
CCCCNc1nc(N(C)c2ccccc2)nc(-n2ccnc2)n1	70	79	76	82	33*
O=C(Oc1ccc2c(c1)OCO2)c1cc2c(s1)CCC2	2.1*	2.6*	66	55	96
CCOc1cc2nc(-c3ccc(OC)c(OC)c3)nc(N3CCOCC3)c2cc1OC	29	31	66	6.9*	33*
Cc1ccc(CN2CCC(c3nc4ccc(Cl)cc4[nH]3)CC2)cc1	17	18	·	·	·
Cc1ccc2nc(C(F)(F)F)c(C#N)c(N)c2c1	4	3.6*	·	·	·
Cc1ccc(Cl)cc1N1CCN(C(=O)Cc2c(C(=O)O)[nH]c3ccccc23)CC1	95	94	102	75	76
N#Cc1cn(CC(=O)NCCc2c[nH]c3ccccc23)c2ccccc12	64	84	88	82	73
Cc1ccc(C(NC(=O)N2CCOCC2)C(Cl)Cl)cc1F (stereo not given)	93	94	·	·	·
CN(C)CC/C=C1/c2ccccc2Sc2c(O)cc(Cl)cc21	20	14	54	50	6.3*
O=C(OCC#CCSc1nnc(-c2ccccc2)o1)c1cccs1	81	90	97	87	87
Cc1ccc(NC(=O)Cn2cnc3sc(C(=O)NCCN(C)C)c(C)c3c2=O)cc1Cl	57	37	58	8.3*	72
O=C(COC(=O)CC1CCCC1)Nc1cc2c(cc1Cl)C(=O)c1ccccc1C2=O	79	68	79	32	19*
COc1ccccc1C1CC(c2ccccc2)Nc2ncnn21 (stereo not given)	53	42	88	80	44
O=S(=O)(NC1CC1)c1ccc(S(=O)(=O)N2CCCC3(CCCCC3)C2)cc1	84	94	59	60	32*
O=C(CNC(=O)Cc1ccccc1)NCC(=O)OCc1ccc(C(=O)c2ccccc2)cc1	81	103	·	·	·
COc1ccc(-c2[nH]c3ccccc3c2SCCNC(=O)c2ccccc2)cc1	56	60	·	·	·
CSc1cccc(NC(=O)Nc2ccc(Cl)cc2)c1	63	62	94	97	86
CCCC(=Nc1ccc(N)cc1)C1=C(O)C(C(=O)OC)C(C)(C)CC1=O (stereo not given)	96	104	100	88	20*
COC(=O)[C@@]1(Cc2ccc(OC)cc2)[C@@H]2C(=CC(=O)[C@H]2CC(=O)C(=O)N(C)C)CN1C(=O)c1ccccc1	2.5*	2.2*	·	·	·
CCNC(=S)N/N=C(\C)c1ccc(N2CCOCC2)cc1	95	102	·	·	·
N/C(=N\OC(=O)/C=C/c1ccccc1)c1ccccc1	99	93	105	83	39*
CCOC(=O)C1=C(C)NC(C)=C(C(=O)OCC)C1C(=O)OCC(=O)NC(C)C	96	94	·	·	·
